ChEMBL document CHEMBL5303300, “EUbOPEN Chemogenomics Library - Multiplex” (2023)
Several values for one entry are separate records, joined by “and”; a condition that tells them apart may be missing. Equal entries are not always repeated.

Test system: HEK-293T
Assay: Multiplex assay against HEK293T
Assay type: toxicity, cell-based
Conditions: human, number of replicates 2
Method in brief: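 Tubulin, mitochondrial-mass and membrane-permeability phenotypes are per cents of healthy-nucleus cells. Cells were gated by CellPathfinder machine learning into Hoechst high-intensity objects or normal cells, normal cells into healthy, pyknosed or fragmented nuclei, and pyknosed cells into mitotic or apoptotic. Before that, live cells stained at seeding with Hoechst33342, BioTracker Green Microtubule Cytoskeleton Dye, MitoTracker Red and Annexin V Alexa Fluor 680 were imaged on a CQ1 microscope at 37°C and 5% CO2 after compound addition.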

[1] = 12 h, 0 µM, compound concentration 0 uM
[2] = 12 h, 1 µM, compound concentration 1 uM
[3] = 24 h, 0 µM, compound concentration 0 uM
[4] = 24 h, 1 µM, compound concentration 1 uM
[5] = 48 h, 0 µM, compound concentration 0 uM
[6] = 48 h, 1 µM, compound concentration 1 uM
[7] = 12 h, 10 µM, compound concentration 10 uM
[8] = 24 h, 10 µM, compound concentration 10 uM
[9] = 48 h, 10 µM, compound concentration 10 uM

## COc1cc(C(N)=O)ccc1Nc1ncc2c(n1)N(CCC(C)C)[C@H](C)C(=O)N2C
[1]
  Population Apoptotic (%): 47% and 52%
  Population Fragmented Nuclei (%): 3% and 2%
  Population Healthy Nuclei (%): 86% and 88%
  Population Hoechst High Intensity Objects (%): 2%
  Population Membrane Permeable-Phenotype (%): 4% and 10%
  Population Mitochondria Different-Phenotype (%): 31% and 35%
  Population Mitotic Cells (%): 52% and 47%
  Population Normal (%): 97%
  Population Pyknosed Nuclei (%): 10% and 9%
  Population Tubulin-Different-Phenotype (%): 82% and 95%
  Total Cell Count: 540 and 476
[2]
  Population Apoptotic (%): 62% and 60%
  Population Fragmented Nuclei (%): 1% and 4%
  Population Healthy Nuclei (%): 73% and 75%
  Population Hoechst High Intensity Objects (%): 8% and 7%
  Population Membrane Permeable-Phenotype (%): 2%
  Population Mitochondria Different-Phenotype (%): 38% and 28%
  Population Mitotic Cells (%): 37% and 39%
  Population Normal (%): 91% and 92%
  Population Pyknosed Nuclei (%): 24% and 20%
  Population Tubulin-Different-Phenotype (%): 64% and 58%
  Total Cell Count: 432 and 456
[3]
  Population Apoptotic (%): 67% and 50%
  Population Fragmented Nuclei (%): 4% and 5%
  Population Healthy Nuclei (%): 88%
  Population Hoechst High Intensity Objects (%): 3% and 2%
  Population Membrane Permeable-Phenotype (%): 1% and 2%
  Population Mitochondria Different-Phenotype (%): 44% and 59%
  Population Mitotic Cells (%): 32% and 50%
  Population Normal (%): 96% and 97%
  Population Pyknosed Nuclei (%): 6%
  Population Tubulin-Different-Phenotype (%): 81% and 96%
  Total Cell Count: 464 and 423
[4]
  Population Apoptotic (%): 75% and 68%
  Population Fragmented Nuclei (%): 5%
  Population Healthy Nuclei (%): 69% and 76%
  Population Hoechst High Intensity Objects (%): 8% and 6%
  Population Membrane Permeable-Phenotype (%): 1%
  Population Mitochondria Different-Phenotype (%): 34% and 32%
  Population Mitotic Cells (%): 24% and 31%
  Population Normal (%): 91% and 93%
  Population Pyknosed Nuclei (%): 25% and 18%
  Population Tubulin-Different-Phenotype (%): 38% and 35%
  Total Cell Count: 461 and 420
[5]
  Population Apoptotic (%): 72% and 75%
  Population Fragmented Nuclei (%): 16% and 11%
  Population Healthy Nuclei (%): 78% and 80%
  Population Hoechst High Intensity Objects (%): 3%
  Population Membrane Permeable-Phenotype (%): 1% and 3%
  Population Mitochondria Different-Phenotype (%): 39% and 55%
  Population Mitotic Cells (%): 28% and 24%
  Population Normal (%): 96%
  Population Pyknosed Nuclei (%): 5% and 7%
  Population Tubulin-Different-Phenotype (%): 63% and 89%
  Total Cell Count: 505 and 420
[6]
  Population Apoptotic (%): 72% and 73%
  Population Fragmented Nuclei (%): 8% and 11%
  Population Healthy Nuclei (%): 72% and 76%
  Population Hoechst High Intensity Objects (%): 5% and 4%
  Population Membrane Permeable-Phenotype (%): 1%
  Population Mitochondria Different-Phenotype (%): 14% and 17%
  Population Mitotic Cells (%): 27% and 26%
  Population Normal (%): 94% and 95%
  Population Pyknosed Nuclei (%): 19% and 12%
  Population Tubulin-Different-Phenotype (%): 24% and 20%
  Total Cell Count: 520 and 517

## NC(=O)c1ccc(-c2nc(-c3ccc4c(c3)OCCO4)c(-c3ccccn3)[nH]2)cc1
[2]
  Population Apoptotic (%): 57% and 48%
  Population Fragmented Nuclei (%): 3%
  Population Healthy Nuclei (%): 83% and 85%
  Population Hoechst High Intensity Objects (%): 6% and 8%
  Population Membrane Permeable-Phenotype (%): 0% and 2%
  Population Mitochondria Different-Phenotype (%): 16% and 11%
  Population Mitotic Cells (%): 42% and 52%
  Population Normal (%): 93% and 91%
  Population Pyknosed Nuclei (%): 13% and 10%
  Population Tubulin-Different-Phenotype (%): 54% and 46%
  Total Cell Count: 656 and 747
[7]
  Population Apoptotic (%): 46% and 38%
  Population Fragmented Nuclei (%): 3%
  Population Healthy Nuclei (%): 87% and 88%
  Population Hoechst High Intensity Objects (%): 7% and 4%
  Population Membrane Permeable-Phenotype (%): 3% and 5%
  Population Mitochondria Different-Phenotype (%): 15% and 16%
  Population Mitotic Cells (%): 53% and 61%
  Population Normal (%): 92% and 95%
  Population Pyknosed Nuclei (%): 9% and 8%
  Population Tubulin-Different-Phenotype (%): 61% and 55%
  Total Cell Count: 620 and 572
[4]
  Population Apoptotic (%): 44% and 61%
  Population Fragmented Nuclei (%): 7% and 3%
  Population Healthy Nuclei (%): 85% and 87%
  Population Hoechst High Intensity Objects (%): 9% and 7%
  Population Membrane Permeable-Phenotype (%): 2% and 1%
  Population Mitochondria Different-Phenotype (%): 4% and 6%
  Population Mitotic Cells (%): 55% and 38%
  Population Normal (%): 90% and 92%
  Population Pyknosed Nuclei (%): 7% and 8%
  Population Tubulin-Different-Phenotype (%): 23% and 29%
  Total Cell Count: 1205 and 941
[8]
  Population Apoptotic (%): 48% and 44%
  Population Fragmented Nuclei (%): 4% and 3%
  Population Healthy Nuclei (%): 89% and 90%
  Population Hoechst High Intensity Objects (%): 7% and 8%
  Population Membrane Permeable-Phenotype (%): 4% and 3%
  Population Mitochondria Different-Phenotype (%): 9% and 5%
  Population Mitotic Cells (%): 51% and 55%
  Population Normal (%): 92% and 91%
  Population Pyknosed Nuclei (%): 6% and 5%
  Population Tubulin-Different-Phenotype (%): 39% and 37%
  Total Cell Count: 908 and 852
[6]
  Population Apoptotic (%): 14% and 25%
  Population Fragmented Nuclei (%): 16% and 11%
  Population Healthy Nuclei (%): 80% and 85%
  Population Hoechst High Intensity Objects (%): 10%
  Population Membrane Permeable-Phenotype (%): 5% and 1%
  Population Mitochondria Different-Phenotype (%): 0%
  Population Mitotic Cells (%): 85% and 74%
  Population Normal (%): 89%
  Population Pyknosed Nuclei (%): 2%
  Population Tubulin-Different-Phenotype (%): 11% and 15%
  Total Cell Count: 3179 and 2277
[9]
  Population Apoptotic (%): 6% and 9%
  Population Fragmented Nuclei (%): 10% and 9%
  Population Healthy Nuclei (%): 86% and 87%
  Population Hoechst High Intensity Objects (%): 7% and 8%
  Population Membrane Permeable-Phenotype (%): 5%
  Population Mitochondria Different-Phenotype (%): 1%
  Population Mitotic Cells (%): 93% and 90%
  Population Normal (%): 92% and 91%
  Population Pyknosed Nuclei (%): 3%
  Population Tubulin-Different-Phenotype (%): 21% and 23%
  Total Cell Count: 2159 and 1774

## CC(C)c1cc(-c2ccc(F)c3ccccc23)nc(N)n1
[2]
  Population Apoptotic (%): 45% and 56%
  Population Fragmented Nuclei (%): 3%
  Population Healthy Nuclei (%): 88% and 87%
  Population Hoechst High Intensity Objects (%): 5%
  Population Membrane Permeable-Phenotype (%): 2%
  Population Mitochondria Different-Phenotype (%): 15%
  Population Mitotic Cells (%): 54% and 43%
  Population Normal (%): 94%
  Population Pyknosed Nuclei (%): 8% and 9%
  Population Tubulin-Different-Phenotype (%): 54% and 59%
  Total Cell Count: 775 and 598
[7]
  Population Apoptotic (%): 62%
  Population Fragmented Nuclei (%): 3% and 4%
  Population Healthy Nuclei (%): 78% and 80%
  Population Hoechst High Intensity Objects (%): 7%
  Population Membrane Permeable-Phenotype (%): 1% and 0%
  Population Mitochondria Different-Phenotype (%): 25% and 20%
  Population Mitotic Cells (%): 37%
  Population Normal (%): 92%
  Population Pyknosed Nuclei (%): 18% and 15%
  Population Tubulin-Different-Phenotype (%): 66% and 60%
  Total Cell Count: 434 and 448
[4]
  Population Apoptotic (%): 49% and 36%
  Population Fragmented Nuclei (%): 6% and 4%
  Population Healthy Nuclei (%): 88%
  Population Hoechst High Intensity Objects (%): 7% and 9%
  Population Membrane Permeable-Phenotype (%): 2% and 3%
  Population Mitochondria Different-Phenotype (%): 4% and 5%
  Population Mitotic Cells (%): 50% and 63%
  Population Normal (%): 92% and 90%
  Population Pyknosed Nuclei (%): 5% and 6%
  Population Tubulin-Different-Phenotype (%): 34% and 35%
  Total Cell Count: 1247 and 898
[8]
  Population Apoptotic (%): 41% and 43%
  Population Fragmented Nuclei (%): 7% and 6%
  Population Healthy Nuclei (%): 84% and 82%
  Population Hoechst High Intensity Objects (%): 7% and 6%
  Population Membrane Permeable-Phenotype (%): 2% and 1%
  Population Mitochondria Different-Phenotype (%): 14% and 12%
  Population Mitotic Cells (%): 58% and 56%
  Population Normal (%): 92% and 93%
  Population Pyknosed Nuclei (%): 8% and 10%
  Population Tubulin-Different-Phenotype (%): 46% and 42%
  Total Cell Count: 675 and 625
[6]
  Population Apoptotic (%): 10% and 18%
  Population Fragmented Nuclei (%): 16% and 10%
  Population Healthy Nuclei (%): 81% and 85%
  Population Hoechst High Intensity Objects (%): 9% and 10%
  Population Membrane Permeable-Phenotype (%): 5%
  Population Mitochondria Different-Phenotype (%): 0% and 1%
  Population Mitotic Cells (%): 90% and 81%
  Population Normal (%): 90% and 89%
  Population Pyknosed Nuclei (%): 2% and 4%
  Population Tubulin-Different-Phenotype (%): 17% and 23%
  Total Cell Count: 3182 and 1908
[9]
  Population Apoptotic (%): 20% and 37%
  Population Fragmented Nuclei (%): 14% and 10%
  Population Healthy Nuclei (%): 81% and 86%
  Population Hoechst High Intensity Objects (%): 8% and 7%
  Population Membrane Permeable-Phenotype (%): 6% and 2%
  Population Mitochondria Different-Phenotype (%): 2% and 3%
  Population Mitotic Cells (%): 80% and 62%
  Population Normal (%): 91% and 92%
  Population Pyknosed Nuclei (%): 3% and 2%
  Population Tubulin-Different-Phenotype (%): 26% and 24%
  Total Cell Count: 1507 and 1327
